{"source": "ChEMBL document CHEMBL1139437", "about": "“Design, synthesis, and preliminary pharmacological evaluation of 4-aminopiperidine derivatives as N-type calcium channel blockers active on pain and neuropathic pain” (J Med Chem, 2004)", "key": {"[1]": {"tested_on": "Mus musculus", "experiment": "Analgesic activity was evaluated in mouse hotplate test; expressed as licking latency after 45 min of treatment at a dose of 5 ug intracerebroventricularly", "type": "functional", "procedure,_shortened": "(§1)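 Male Swiss albino mice (23-30 g); icv injection of 5 μL (saline or H2O/DMSO 2:1) under brief anaesthesia. Paw-licking latency (s) on hot plate read before injection and every 15 min up to 60 min. Mice with pretest latency below 12 or over 18 s excluded; cutoff 45 s. Statistics against saline- or vehicle-treated controls.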"}, "[2]": {"tested_on": "Mus musculus", "experiment": "Analgesic activity was evaluated in mouse hotplate test; expressed as licking latency after 15 min of treatment at a dose of 5 ug intracerebroventricularly", "type": "functional", "procedure,_shortened": "as §1"}, "[3]": {"species_on_record": "Mus musculus", "experiment": "Percentage analgesic efficacy when compared to morphine", "type": "functional", "parameters": "concentration or dose not given beside the values", "procedure,_shortened": "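Male Swiss albino mice, hot-plate test, paw-licking latency; pretest 12–18 s required, cutoff 45 s. Icv injection of 5 μL under brief anaesthesia, in saline or H2O/DMSO 2:1, at maximal soluble dose. Latency read before and every 15 min after dosing. Efficacy = (peak latency − pretest) as % of the same value for morphine 10 μg/mouse icv; non-significant effects scored 0.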"}, "[4]": {"tested_on": "Mus musculus", "experiment": "Analgesic activity was evaluated in mouse hotplate test; expressed as licking latency after 30 min of treatment at a dose of 5 ug intracerebroventricularly", "type": "functional", "procedure,_shortened": "as §1"}, "[5]": {"tested_on": "Rattus norvegicus", "experiment": "Antihyperalgesic activity was evaluated in rat (dx) paw pressure test after 60 min at a dose of 30 ug intracerebroventricularly"}, "[6]": {"tested_on": "Rattus norvegicus", "experiment": "Antihyperalgesic activity was evaluated in rat (sn) paw pressure test after 30 min at a dose of 30 ug intracerebroventricularly"}, "[7]": {"tested_on": "Rattus norvegicus", "experiment": "Antihyperalgesic activity was evaluated in rat (sn) paw pressure test after 45 min at a dose of 30 ug intracerebroventricularly"}, "[8]": {"tested_on": "Mus musculus", "experiment": "Analgesic activity was evaluated in mouse hotplate test; expressed as licking latency after 45 min of treatment at a dose of 30 ug intracerebroventricularly", "type": "functional", "procedure,_shortened": "as §1"}, "[9]": {"tested_on": "Mus musculus", "experiment": "Analgesic activity was evaluated in mouse hotplate test; expressed as licking latency after 15 min of treatment at a dose of 30 ug intracerebroventricularly", "type": "functional", "procedure,_shortened": "as §1"}, "[10]": {"tested_on": "Rattus norvegicus", "experiment": "Antihyperalgesic activity was evaluated in rat (dx) paw pressure test after 45 min at a dose of 30 ug intracerebroventricularly"}, "[11]": {"tested_on": "Rattus norvegicus", "experiment": "Antihyperalgesic activity was evaluated in rat (dx) paw pressure test after 30 min at a dose of 30 ug intracerebroventricularly"}, "[12]": {"tested_on": "Mus musculus", "experiment": "Analgesic activity was evaluated in mouse hotplate test; expressed as licking latency after 30 min of treatment at a dose of 30 ug intracerebroventricularly", "type": "functional", "procedure,_shortened": "as §1"}, "[13]": {"tested_on": "Rattus norvegicus", "experiment": "Antihyperalgesic activity was evaluated in rat (sn) paw pressure test after 60 min at a dose of 30 ug intracerebroventricularly"}, "[14]": {"tested_on": "Mus musculus", "experiment": "Analgesic activity was evaluated in mouse hotplate test; expressed as licking latency after 30 min of treatment at a dose of 15 ug intracerebroventricularly", "type": "functional", "procedure,_shortened": "as §1"}, "[15]": {"tested_on": "Mus musculus", "experiment": "Analgesic activity was evaluated in mouse hotplate test; expressed as licking latency after 15 min of treatment at a dose of 15 ug intracerebroventricularly", "type": "functional", "procedure,_shortened": "as §1"}, "[16]": {"tested_on": "Mus musculus", "experiment": "Analgesic activity was evaluated in mouse hotplate test; expressed as licking latency after 45 min of treatment at a dose of 15 ug intracerebroventricularly", "type": "functional", "procedure,_shortened": "as §1"}, "[17]": {"tested_on": "Mus musculus", "experiment": "Analgesic activity was evaluated in mouse hotplate test; expressed as licking latency after 45 min of treatment at a dose of 25 ug intracerebroventricularly", "type": "functional", "procedure,_shortened": "as §1"}, "[18]": {"tested_on": "Mus musculus", "experiment": "Analgesic activity was evaluated in mouse hotplate test; expressed as licking latency after 15 min of treatment at a dose of 25 ug intracerebroventricularly", "type": "functional", "procedure,_shortened": "as §1"}, "[19]": {"tested_on": "Mus musculus", "experiment": "Analgesic activity was evaluated in mouse hotplate test; expressed as licking latency after 30 min of treatment at a dose of 25 ug intracerebroventricularly", "type": "functional", "procedure,_shortened": "as §1"}, "[20]": {"target": "Voltage-dependent N-type calcium channel subunit alpha-1B (Rattus norvegicus) (UniProt Q02294)", "sequence (Q02294 whole entry, looked up)": "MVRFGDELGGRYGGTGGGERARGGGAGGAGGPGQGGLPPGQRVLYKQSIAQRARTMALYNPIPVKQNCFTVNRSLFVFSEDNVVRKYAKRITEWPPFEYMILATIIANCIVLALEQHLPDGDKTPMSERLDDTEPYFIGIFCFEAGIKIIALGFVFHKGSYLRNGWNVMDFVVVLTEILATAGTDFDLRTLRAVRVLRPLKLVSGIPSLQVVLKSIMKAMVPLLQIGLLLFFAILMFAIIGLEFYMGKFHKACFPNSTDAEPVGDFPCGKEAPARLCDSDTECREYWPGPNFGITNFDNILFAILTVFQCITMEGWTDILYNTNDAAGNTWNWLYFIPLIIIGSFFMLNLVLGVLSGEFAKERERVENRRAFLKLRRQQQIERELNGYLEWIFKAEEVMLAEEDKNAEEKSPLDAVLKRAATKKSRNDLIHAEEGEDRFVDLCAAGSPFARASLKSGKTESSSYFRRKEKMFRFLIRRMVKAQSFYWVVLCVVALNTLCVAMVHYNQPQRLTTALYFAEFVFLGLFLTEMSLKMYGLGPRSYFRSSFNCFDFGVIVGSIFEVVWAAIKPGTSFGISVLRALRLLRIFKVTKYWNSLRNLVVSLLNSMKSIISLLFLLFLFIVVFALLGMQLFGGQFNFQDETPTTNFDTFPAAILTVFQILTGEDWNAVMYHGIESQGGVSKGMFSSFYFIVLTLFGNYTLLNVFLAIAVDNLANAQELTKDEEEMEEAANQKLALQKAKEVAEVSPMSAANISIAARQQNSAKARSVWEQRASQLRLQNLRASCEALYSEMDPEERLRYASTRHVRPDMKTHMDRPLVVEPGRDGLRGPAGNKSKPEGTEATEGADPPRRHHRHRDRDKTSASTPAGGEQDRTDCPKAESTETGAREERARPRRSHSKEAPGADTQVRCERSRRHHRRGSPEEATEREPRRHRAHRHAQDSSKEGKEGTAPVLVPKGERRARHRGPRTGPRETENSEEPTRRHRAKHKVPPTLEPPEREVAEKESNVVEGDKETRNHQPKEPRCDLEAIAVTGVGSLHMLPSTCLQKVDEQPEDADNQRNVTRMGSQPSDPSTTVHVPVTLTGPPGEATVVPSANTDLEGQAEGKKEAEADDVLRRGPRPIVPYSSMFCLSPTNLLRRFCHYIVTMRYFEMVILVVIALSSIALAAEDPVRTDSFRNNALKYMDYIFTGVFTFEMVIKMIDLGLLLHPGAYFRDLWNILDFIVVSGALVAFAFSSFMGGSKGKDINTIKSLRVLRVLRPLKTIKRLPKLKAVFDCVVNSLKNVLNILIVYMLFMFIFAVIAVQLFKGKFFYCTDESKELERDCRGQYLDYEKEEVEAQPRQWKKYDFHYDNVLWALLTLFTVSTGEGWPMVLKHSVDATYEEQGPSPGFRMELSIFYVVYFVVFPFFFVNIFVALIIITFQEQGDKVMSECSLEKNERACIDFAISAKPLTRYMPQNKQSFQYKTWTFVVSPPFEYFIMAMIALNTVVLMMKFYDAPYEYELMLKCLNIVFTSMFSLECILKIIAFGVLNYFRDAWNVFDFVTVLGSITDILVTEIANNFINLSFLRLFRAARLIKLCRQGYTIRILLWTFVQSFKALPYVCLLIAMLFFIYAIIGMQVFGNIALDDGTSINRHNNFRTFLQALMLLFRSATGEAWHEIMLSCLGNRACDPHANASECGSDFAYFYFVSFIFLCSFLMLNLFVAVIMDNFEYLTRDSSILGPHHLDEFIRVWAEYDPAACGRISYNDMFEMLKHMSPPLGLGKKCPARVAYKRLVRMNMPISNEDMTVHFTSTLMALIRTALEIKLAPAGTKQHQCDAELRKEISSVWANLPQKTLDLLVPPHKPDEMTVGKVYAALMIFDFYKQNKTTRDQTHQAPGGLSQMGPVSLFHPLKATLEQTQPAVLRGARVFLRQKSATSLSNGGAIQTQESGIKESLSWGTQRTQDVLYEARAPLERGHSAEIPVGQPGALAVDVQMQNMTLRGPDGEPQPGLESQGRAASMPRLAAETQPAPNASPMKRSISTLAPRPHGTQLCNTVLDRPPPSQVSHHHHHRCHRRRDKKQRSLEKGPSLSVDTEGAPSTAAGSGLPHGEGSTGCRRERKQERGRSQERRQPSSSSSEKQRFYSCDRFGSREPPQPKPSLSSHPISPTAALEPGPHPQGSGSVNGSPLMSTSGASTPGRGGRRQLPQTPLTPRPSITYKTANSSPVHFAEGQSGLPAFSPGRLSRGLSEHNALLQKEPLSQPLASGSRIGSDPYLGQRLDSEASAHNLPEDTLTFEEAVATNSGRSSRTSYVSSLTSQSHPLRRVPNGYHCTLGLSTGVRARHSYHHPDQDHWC", "experiment": "In vitro antagonism of N-type calcium channels expressed in PC12 cells was determined as the increase in intracellular calcium influx"}, "[21]": {"target": "Voltage-dependent N-type calcium channel subunit alpha-1B (Rattus norvegicus) (UniProt Q02294)", "experiment": "In vitro antagonism of N-type calcium channels expressed in PC12 cells was determined as the increase in intracellular calcium influx in the presence of 10 uM nifedipine"}, "[22]": {"tested_on": "Mus musculus", "experiment": "Analgesic activity was evaluated in mouse hotplate test; expressed as licking latency after 15 min of treatment at a dose of 10 ug intracerebroventricularly", "type": "functional", "procedure,_shortened": "as §1"}, "[23]": {"tested_on": "Mus musculus", "experiment": "Analgesic activity was evaluated in mouse hotplate test; expressed as licking latency after 45 min of treatment at a dose of 10 ug intracerebroventricularly", "type": "functional", "procedure,_shortened": "as §1"}, "[24]": {"tested_on": "Mus musculus", "experiment": "Analgesic activity was evaluated in mouse hotplate test; expressed as licking latency after 30 min of treatment at a dose of 10 ug intracerebroventricularly", "type": "functional", "procedure,_shortened": "as §1"}, "[25]": {"tested_on": "Mus musculus", "experiment": "Analgesic activity was evaluated in mouse hotplate test; expressed as licking latency after 30 min of treatment at a dose of 20 ug intracerebroventricularly", "type": "functional", "procedure,_shortened": "as §1"}, "[26]": {"tested_on": "Mus musculus", "experiment": "Analgesic activity was evaluated in mouse hotplate test; expressed as licking latency after 45 min of treatment at a dose of 20 ug intracerebroventricularly", "type": "functional", "procedure,_shortened": "as §1"}, "[27]": {"tested_on": "Mus musculus", "experiment": "Analgesic activity was evaluated in mouse hotplate test; expressed as licking latency after 15 min of treatment at a dose of 20 ug intracerebroventricularly", "type": "functional", "procedure,_shortened": "as §1"}}, "data": [{"smiles": "COc1ccc(CCNC2CCN(CCCC(c3ccccc3)c3ccccc3)CC2)cc1OC.O=C(O)C(=O)O", "values": [{"measurement": "Latency", "setting": "[1]", "value": 16.8, "unit": "s"}, {"measurement": "Latency", "setting": "[2]", "value": 17.7, "unit": "s"}, {"measurement": "Efficacy", "setting": "[3]", "value": 0, "unit": "%"}, {"measurement": "Latency", "setting": "[4]", "value": 16.4, "unit": "s"}]}, {"smiles": "CCCCNC1CCN(CCCC(C#N)(c2ccc(OC)c(OC)c2)C(C)C)CC1.Cl", "note": "(stereo not given)", "values": [{"measurement": "Activity", "setting": "[5]", "value": 38.6, "unit": "g"}, {"measurement": "Activity", "setting": "[6]", "value": 59.1, "unit": "g"}, {"measurement": "Activity", "setting": "[7]", "value": 57.3, "unit": "g"}, {"measurement": "Latency", "setting": "[8]", "value": 18.7, "unit": "s"}, {"measurement": "Latency", "setting": "[9]", "value": 23.1, "unit": "s"}, {"measurement": "Activity", "setting": "[10]", "value": 43.5, "unit": "g"}, {"measurement": "Activity", "setting": "[11]", "value": 47.3, "unit": "g"}, {"measurement": "Efficacy", "setting": "[3]", "value": 59, "unit": "%"}, {"measurement": "Latency", "setting": "[12]", "value": 21.3, "unit": "s"}, {"measurement": "Activity", "setting": "[13]", "value": 59.2, "unit": "g"}]}, {"smiles": "Cl.O=C(CCC(c1ccc(F)cc1)c1ccc(F)cc1)NC1CCN(CCO)CC1", "values": [{"measurement": "Latency", "setting": "[14]", "value": 16.8, "unit": "s"}, {"measurement": "Latency", "setting": "[15]", "value": 16.9, "unit": "s"}, {"measurement": "Latency", "setting": "[16]", "value": 17.3, "unit": "s"}, {"measurement": "Efficacy", "setting": "[3]", "value": 0, "unit": "%"}]}, {"smiles": "CCCCN1CCC(NCCCC(C#N)(c2ccc(OC)c(OC)c2)C(C)C)CC1.Cl", "note": "(stereo not given)", "values": [{"measurement": "Latency", "setting": "[17]", "value": 19, "unit": "s"}, {"measurement": "Latency", "setting": "[18]", "value": 20.5, "unit": "s"}, {"measurement": "Efficacy", "setting": "[3]", "value": 47, "unit": "%"}, {"measurement": "Latency", "setting": "[19]", "value": 21.6, "unit": "s"}]}, {"smiles": "COc1ccc(C(C#N)(CCCNC2CCN(CCOc3ccccc3)CC2)C(C)C)cc1OC.Cl", "note": "(stereo not given)", "values": [{"measurement": "Activity", "setting": "[5]", "value": 40.5, "unit": "g"}, {"measurement": "Activity", "setting": "[6]", "value": 57.3, "unit": "g"}, {"measurement": "Activity", "setting": "[7]", "value": 55.6, "unit": "g"}, {"measurement": "Latency", "setting": "[8]", "value": 15.2, "unit": "s"}, {"measurement": "IC50", "setting": "[20]", "value": 3.8, "unit": "µM"}, {"measurement": "Latency", "setting": "[9]", "value": 22.6, "unit": "s"}, {"measurement": "Activity", "setting": "[10]", "value": 38.6, "unit": "g"}, {"measurement": "IC50", "setting": "[21]", "value": 3.1, "unit": "µM"}, {"measurement": "Activity", "setting": "[11]", "value": 33.4, "unit": "g"}, {"measurement": "Efficacy", "setting": "[3]", "value": 59, "unit": "%"}, {"measurement": "Latency", "setting": "[12]", "value": 16.5, "unit": "s"}, {"measurement": "Activity", "setting": "[13]", "value": 59.4, "unit": "g"}]}, {"smiles": "COc1ccc(C(C#N)(CCC(=O)N2CCC(NCCOc3ccccc3)CC2)C(C)C)cc1OC.O=C(O)C(=O)O", "note": "(stereo not given)", "values": [{"measurement": "Latency", "setting": "[22]", "value": 15.7, "unit": "s"}, {"measurement": "Latency", "setting": "[23]", "value": 13.8, "unit": "s"}, {"measurement": "Latency", "setting": "[24]", "value": 18.5, "unit": "s"}, {"measurement": "Efficacy", "setting": "[3]", "value": 0, "unit": "%"}]}, {"smiles": "COc1ccc(CCNC2CCN(C(=O)CCC(C#N)(c3ccc(OC)c(OC)c3)C(C)C)CC2)cc1OC.O=C(O)C(=O)O", "note": "(stereo not given)", "values": [{"measurement": "Latency", "setting": "[22]", "value": 16.5, "unit": "s"}, {"measurement": "Latency", "setting": "[23]", "value": 17.3, "unit": "s"}, {"measurement": "Latency", "setting": "[24]", "value": 18.8, "unit": "s"}, {"measurement": "Efficacy", "setting": "[3]", "value": 0, "unit": "%"}]}, {"smiles": "COc1ccc(CCN2CCC(NCCCC(C#N)(c3ccc(OC)c(OC)c3)C(C)C)CC2)cc1OC.Cl", "note": "(stereo not given)", "values": [{"measurement": "Latency", "setting": "[14]", "value": 18.3, "unit": "s"}, {"measurement": "Latency", "setting": "[15]", "value": 17.7, "unit": "s"}, {"measurement": "Latency", "setting": "[16]", "value": 15.4, "unit": "s"}, {"measurement": "Efficacy", "setting": "[3]", "value": 0, "unit": "%"}]}, {"smiles": "O=C(CCC(c1ccc(F)cc1)c1ccc(F)cc1)NC1CCNCC1.O=C(O)C(=O)O", "values": [{"measurement": "Latency", "setting": "[25]", "value": 16.7, "unit": "s"}, {"measurement": "Efficacy", "setting": "[3]", "value": 64, "unit": "%"}, {"measurement": "Latency", "setting": "[26]", "value": 17.1, "unit": "s"}, {"measurement": "Latency", "setting": "[27]", "value": 21.8, "unit": "s"}]}]}
